ChEMBL document CHEMBL5058577, “EUbOPEN Chemogenomics Library 2 (Multiplex)” (2022)

System: Fibroblast
Experiment: Multiplex assay against human fibroblast
Assay type: toxicity, cell-based
Summary of the method: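 Live cells were stained at seeding with Hoechst33342, BioTracker Green Microtubule Cytoskeleton Dye, MitoTracker Red and Annexin V Alexa Fluor 680. Following compound addition, they were imaged on a CQ1 microscope at 37°C and 5% CO2 and gated by CellPathfinder machine learning into Hoechst high-intensity objects or normal cells, with normal cells split into healthy, pyknosed or fragmented nuclei and pyknosed cells into mitotic or apoptotic. Tubulin, mitochondrial-mass and membrane-permeability phenotypes are per cents of healthy-nucleus cells.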

[1] = 12 h, 1 µM, compound concentration 1 uM, replicate 1
[2] = 12 h, 1 µM, compound concentration 1 uM, replicate 2
[3] = 12 h, 10 µM, compound concentration 10 uM, replicate 1
[4] = 12 h, 10 µM, compound concentration 10 uM, replicate 2
[5] = 24 h, 1 µM, compound concentration 1 uM, replicate 1
[6] = 24 h, 1 µM, compound concentration 1 uM, replicate 2
[7] = 24 h, 10 µM, compound concentration 10 uM, replicate 1
[8] = 24 h, 10 µM, compound concentration 10 uM, replicate 2
[9] = 48 h, 1 µM, compound concentration 1 uM, replicate 1
[10] = 48 h, 1 µM, compound concentration 1 uM, replicate 2
[11] = 48 h, 10 µM, compound concentration 10 uM, replicate 1
[12] = 48 h, 10 µM, compound concentration 10 uM, replicate 2

CN1CCN2c3ccccc3Cc3ccccc3C2C1.Cl (stereo unspecified) [MIANSERIN HYDROCHLORIDE]
Population Apoptotic (%) [1]: 55%
Population Fragmented Nuclei (%) [1]: 28%
Population Healthy Nuclei (%) [1]: 56%
Population Hoechst High Intensity Objects (%) [1]: 2%
Population Membrane Permeable-Phenotype (%) [1]: 1%
Population Mitochondria Different-Phenotype (%) [1]: 0%
Population Mitotic Cells (%) [1]: 45%
Population Normal (%) [1]: 97%
Population Pyknosed Nuclei (%) [1]: 14%
Population Tubulin-Different-Phenotype (%) [1]: 31%
Total Cell Count [1]: 138
Population Apoptotic (%) [2]: 38%
Population Fragmented Nuclei (%) [2]: 27%
Population Healthy Nuclei (%) [2]: 50%
Population Hoechst High Intensity Objects (%) [2]: 4%
Population Membrane Permeable-Phenotype (%) [2]: 12%
Population Mitochondria Different-Phenotype (%) [2]: 5%
Population Mitotic Cells (%) [2]: 61%
Population Normal (%) [2]: 95%
Population Pyknosed Nuclei (%) [2]: 22%
Population Tubulin-Different-Phenotype (%) [2]: 56%
Total Cell Count [2]: 119
Population Apoptotic (%) [3]: 55%
Population Fragmented Nuclei (%) [3]: 15%
Population Healthy Nuclei (%) [3]: 68%
Population Hoechst High Intensity Objects (%) [3]: 5%
Population Membrane Permeable-Phenotype (%) [3]: 1%
Population Mitochondria Different-Phenotype (%) [3]: 3%
Population Mitotic Cells (%) [3]: 44%
Population Normal (%) [3]: 94%
Population Pyknosed Nuclei (%) [3]: 15%
Population Tubulin-Different-Phenotype (%) [3]: 14%
Total Cell Count [3]: 126
Population Apoptotic (%) [4]: 33%
Population Fragmented Nuclei (%) [4]: 24%
Population Healthy Nuclei (%) [4]: 48%
Population Hoechst High Intensity Objects (%) [4]: 6%
Population Membrane Permeable-Phenotype (%) [4]: 3%
Population Mitochondria Different-Phenotype (%) [4]: 7%
Population Mitotic Cells (%) [4]: 66%
Population Normal (%) [4]: 93%
Population Pyknosed Nuclei (%) [4]: 27%
Population Tubulin-Different-Phenotype (%) [4]: 40%
Total Cell Count [4]: 116
Population Apoptotic (%) [5]: 52%
Population Fragmented Nuclei (%) [5]: 32%
Population Healthy Nuclei (%) [5]: 55%
Population Hoechst High Intensity Objects (%) [5]: 2%
Population Membrane Permeable-Phenotype (%) [5]: 0%
Population Mitochondria Different-Phenotype (%) [5]: 2%
Population Mitotic Cells (%) [5]: 47%
Population Normal (%) [5]: 97%
Population Pyknosed Nuclei (%) [5]: 12%
Population Tubulin-Different-Phenotype (%) [5]: 29%
Total Cell Count [5]: 143
Population Apoptotic (%) [6]: 36%
Population Fragmented Nuclei (%) [6]: 30%
Population Healthy Nuclei (%) [6]: 50%
Population Hoechst High Intensity Objects (%) [6]: 3%
Population Membrane Permeable-Phenotype (%) [6]: 6%
Population Mitochondria Different-Phenotype (%) [6]: 1%
Population Mitotic Cells (%) [6]: 63%
Population Normal (%) [6]: 96%
Population Pyknosed Nuclei (%) [6]: 19%
Population Tubulin-Different-Phenotype (%) [6]: 53%
Total Cell Count [6]: 119
Population Apoptotic (%) [7]: 61%
Population Fragmented Nuclei (%) [7]: 14%
Population Healthy Nuclei (%) [7]: 73%
Population Hoechst High Intensity Objects (%) [7]: 5%
Population Membrane Permeable-Phenotype (%) [7]: 0%
Population Mitochondria Different-Phenotype (%) [7]: 1%
Population Mitotic Cells (%) [7]: 38%
Population Normal (%) [7]: 95%
Population Pyknosed Nuclei (%) [7]: 11%
Population Tubulin-Different-Phenotype (%) [7]: 11%
Total Cell Count [7]: 120
Population Apoptotic (%) [8]: 48%
Population Fragmented Nuclei (%) [8]: 31%
Population Healthy Nuclei (%) [8]: 47%
Population Hoechst High Intensity Objects (%) [8]: 4%
Population Membrane Permeable-Phenotype (%) [8]: 10%
Population Mitochondria Different-Phenotype (%) [8]: 5%
Population Mitotic Cells (%) [8]: 52%
Population Pyknosed Nuclei (%) [8]: 20%
Population Tubulin-Different-Phenotype (%) [8]: 53%
Total Cell Count [8]: 127
Population Apoptotic (%) [9]: 78%
Population Fragmented Nuclei (%) [9]: 35%
Population Healthy Nuclei (%) [9]: 55%
Population Hoechst High Intensity Objects (%) [9]: 2%
Population Membrane Permeable-Phenotype (%) [9]: 0%
Population Mitochondria Different-Phenotype (%) [9]: 2%
Population Mitotic Cells (%) [9]: 21%
Population Normal (%) [9]: 97%
Population Pyknosed Nuclei (%) [9]: 9%
Population Tubulin-Different-Phenotype (%) [9]: 35%
Total Cell Count [9]: 151
Population Apoptotic (%) [10]: 46%
Population Fragmented Nuclei (%) [10]: 36%
Population Healthy Nuclei (%) [10]: 51%
Population Hoechst High Intensity Objects (%) [10]: 3%
Population Membrane Permeable-Phenotype (%) [10]: 3%
Population Mitochondria Different-Phenotype (%) [10]: 10%
Population Mitotic Cells (%) [10]: 53%
Population Normal (%) [10]: 96%
Population Pyknosed Nuclei (%) [10]: 11%
Population Tubulin-Different-Phenotype (%) [10]: 50%
Total Cell Count [10]: 116
Population Apoptotic (%) [11]: 57%
Population Fragmented Nuclei (%) [11]: 15%
Population Healthy Nuclei (%) [11]: 71%
Population Hoechst High Intensity Objects (%) [11]: 5%
Population Membrane Permeable-Phenotype (%) [11]: 0%
Population Mitochondria Different-Phenotype (%) [11]: 2%
Population Mitotic Cells (%) [11]: 42%
Population Normal (%) [11]: 94%
Population Pyknosed Nuclei (%) [11]: 12%
Population Tubulin-Different-Phenotype (%) [11]: 16%
Total Cell Count [11]: 115
Population Apoptotic (%) [12]: 38%
Population Fragmented Nuclei (%) [12]: 29%
Population Healthy Nuclei (%) [12]: 55%
Population Hoechst High Intensity Objects (%) [12]: 3%
Population Membrane Permeable-Phenotype (%) [12]: 10%
Population Mitochondria Different-Phenotype (%) [12]: 1%
Population Mitotic Cells (%) [12]: 61%
Population Normal (%) [12]: 96%
Population Pyknosed Nuclei (%) [12]: 14%
Population Tubulin-Different-Phenotype (%) [12]: 37%
Total Cell Count [12]: 125
